By IC50 is commonly meant the midpoint of a concentration-inhibition curve. Low readings indicate higher potency, high ones lower potency. The term bioavailability denotes dose-corrected exposure relative to a reference, in per cent. A word on the clearance: it is a measure of how efficiently the substance is removed, as volume per time. A higher clearance goes with efficient removal. Broadly, the ED50 is the dose at which the effect has come halfway, by size or by number of responders. Lower therefore signals an effect at a small dose. As usually defined, the half-life is the time needed for the level to fall by half in the phase considered. Read a low half-life as fast loss.

The subject of one data set is PBMC. Put plainly: Inhibition of LPS-induced TNFalpha production in human PBMC by ELISA. The class given is functional, cell-based. The procedure, abridged: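 PBMC from healthy donors, isolated on ficoll, plated at 1×10^6 cells/mL in RPMI with 10% FBS. Compound was preincubated for 30 min, then cells were stimulated with 25 ng/mL LPS (final) for 6 h at 37 °C, 5% CO2. Supernatant TNF-α was measured by ELISA.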
Background: In an ELISA, binding on a coated surface is turned into a signal by an enzyme label.

In data set [1] the target is Mitogen-activated protein kinase 14 (Homo sapiens, UniProt Q16539). Put plainly: Inhibition of human p38-alpha expressed in Escherichia coli.
Sequence of Mitogen-activated protein kinase 14 (Q16539 whole entry): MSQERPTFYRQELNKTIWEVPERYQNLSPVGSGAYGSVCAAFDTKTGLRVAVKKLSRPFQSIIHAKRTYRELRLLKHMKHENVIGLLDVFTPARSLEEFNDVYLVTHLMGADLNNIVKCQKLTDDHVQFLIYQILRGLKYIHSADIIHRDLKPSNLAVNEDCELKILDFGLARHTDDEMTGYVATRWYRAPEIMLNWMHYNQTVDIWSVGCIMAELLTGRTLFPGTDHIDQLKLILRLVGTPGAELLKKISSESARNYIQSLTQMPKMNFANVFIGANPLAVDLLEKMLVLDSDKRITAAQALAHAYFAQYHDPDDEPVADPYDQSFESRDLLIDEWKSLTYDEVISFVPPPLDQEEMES
A short description of data set [2]: Bioavailability in mouse. The class given is ADME, organism-based. The settings on record: in vivo.
Data set [3] in a line: Clearance in mouse. It is filed as ADME, organism-based. The settings on record: in vivo.
The subject of a further data set is THP-1. Put plainly: Inhibition of LPS-induced TNFalpha production in human THP1 cells by ELISA. It is filed as functional, cell-based. The procedure, abridged: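 THP-1 cells grown in RPMI 1640 with 10% FBS, 40000 cells/well. Compound or vehicle was added (1% DMSO final), then LPS at 1 μg/mL final. Cells were incubated overnight at 37 °C, 5% CO2. TNF in the supernatant was measured by sandwich ELISA: anti-human TNF capture, biotinylated polyclonal detection, streptavidin-peroxidase read-out.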

Data set [4] is described as follows: Metabolic stability in mouse liver microsomes. The class given is ADME, Microsome. In general terms: Liver microsomes are a subcellular fraction often used to study metabolism.
Data set [5] deals with Mus musculus. Put plainly: Inhibition of LPS-induced TNFalpha release in po dosed BALB/c mouse after 90 mins. The class given is functional. The settings on record: 1.5 h. The procedure, abridged: (§1)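 Female BALB/c mice, 6–8 weeks old. Compound in 100% PEG 300 given by oral gavage 30 min before ip LPS (0.1 mL of 10 μg/mL in PBS). Blood was taken 90 min after LPS and serum TNF-α measured by ELISA. Mean ± SD, n = 8 mice per group.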

The nature of data set [6]: Half life in mouse. The class given is ADME, organism-based. As to conditions: in vivo.
In a further data set the test system is Liver microsomes. Put plainly: Metabolic stability in human liver microsomes. It is filed as ADME, Microsome.
Data set [7] in a line: Cytotoxicity against phytohemagglutininin-stimulated human T blast cells at 30 uM after 24 hrs relative to control. It is filed as cell-based. As to conditions: t-cell. The procedure, abridged:
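PBMC T cells (1.25×10^6/mL) stimulated with 5 μg/mL PHA for 4 days to give dividing blasts. Blasts at 1.5×10^6/mL were exposed to 30 μM compound in RPMI with 10% FBS and 0.003% DMSO final, for 24 h at 37 °C, 5% CO2. Viability was read as metabolic activity by AlamarBlue and expressed relative to control.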

In data set [8] the target is cAMP-dependent protein kinase (PKA) (Homo sapiens, UniProt P22694+P17612+P22612). In words: Inhibition of PKA. The class given is protein assay.
In data set [9] the test system is Mus musculus. In words: Inhibition of LPS-induced TNFalpha release in BALB/c mouse administered at 10 mg/kg before 2 hrs of LPS challenge. The class given is functional, organism-based. On the set-up: dose 10 mg/kg. A digest of the protocol:
(§2)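 BALB/c mouse LPS-TNF model. Compound was given at 10 mpk at time points from 30 min to 10 h before LPS challenge, and TNF suppression was assessed at each pretreatment interval.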

Data set [10] has as its target MAP kinase-activated protein kinase 2 (Homo sapiens, UniProt P49137). In words: Inhibition of MK2.
For data set [11], the target named is T1, Inhibitor of nuclear factor kappa-B kinase subunit beta (Homo sapiens, UniProt O14920).
T1 sequence (O14920 whole entry): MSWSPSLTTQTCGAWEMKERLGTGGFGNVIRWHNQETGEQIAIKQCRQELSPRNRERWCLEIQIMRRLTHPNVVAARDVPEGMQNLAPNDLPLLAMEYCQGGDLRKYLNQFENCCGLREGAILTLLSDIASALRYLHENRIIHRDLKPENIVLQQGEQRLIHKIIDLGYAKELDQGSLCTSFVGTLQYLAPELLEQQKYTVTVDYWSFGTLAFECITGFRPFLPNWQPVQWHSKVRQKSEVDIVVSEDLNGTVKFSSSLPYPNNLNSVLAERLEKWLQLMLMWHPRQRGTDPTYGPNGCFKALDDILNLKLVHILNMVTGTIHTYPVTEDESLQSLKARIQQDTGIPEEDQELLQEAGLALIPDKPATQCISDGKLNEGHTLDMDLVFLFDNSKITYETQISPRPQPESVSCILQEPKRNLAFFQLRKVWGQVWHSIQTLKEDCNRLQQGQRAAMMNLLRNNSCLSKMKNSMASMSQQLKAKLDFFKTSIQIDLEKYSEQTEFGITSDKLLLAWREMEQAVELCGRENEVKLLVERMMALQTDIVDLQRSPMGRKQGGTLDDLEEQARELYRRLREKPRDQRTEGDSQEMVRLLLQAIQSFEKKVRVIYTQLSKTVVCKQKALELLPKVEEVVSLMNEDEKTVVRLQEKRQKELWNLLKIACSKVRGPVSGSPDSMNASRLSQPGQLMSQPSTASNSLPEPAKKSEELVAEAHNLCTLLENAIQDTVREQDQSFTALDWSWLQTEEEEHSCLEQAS
Put plainly: Inhibition of human IKK2beta.

The subject of data set [12] is Mus musculus. In words: Inhibition of LPS-induced TNFalpha release in BALB/c mouse at 5 mg/kg, po after 90 mins. On the set-up: dose 5 mg/kg. The class given is functional, organism-based. The procedure, abridged: as §1
The target in data set [13] is Tyrosine-protein kinase Lck (Homo sapiens, UniProt P06239). In words: Inhibition of LCK.
Sequence of Tyrosine-protein kinase Lck (P06239 whole entry): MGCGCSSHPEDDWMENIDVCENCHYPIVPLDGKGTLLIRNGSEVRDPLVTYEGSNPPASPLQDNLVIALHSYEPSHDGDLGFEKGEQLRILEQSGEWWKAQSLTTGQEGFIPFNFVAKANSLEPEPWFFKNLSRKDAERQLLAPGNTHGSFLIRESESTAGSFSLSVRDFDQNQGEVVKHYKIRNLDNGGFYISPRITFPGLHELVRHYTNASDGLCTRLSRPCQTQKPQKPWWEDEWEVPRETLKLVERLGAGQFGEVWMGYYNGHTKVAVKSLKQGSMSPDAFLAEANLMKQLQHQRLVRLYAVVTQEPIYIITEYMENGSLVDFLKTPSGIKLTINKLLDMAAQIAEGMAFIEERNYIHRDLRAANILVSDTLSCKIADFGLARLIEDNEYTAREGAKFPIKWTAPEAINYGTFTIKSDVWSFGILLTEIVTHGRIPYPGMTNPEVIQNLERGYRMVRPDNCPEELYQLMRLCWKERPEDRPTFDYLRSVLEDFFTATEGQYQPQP
Data set [14] has as its system Mus musculus. In words: Inhibition of LPS-induced TNFalpha release in BALB/c mouse administered at 10 mg/kg before 30 mins of LPS challenge. It is filed as functional, organism-based. On the set-up: dose 10 mg/kg. The procedure, abridged: as §2
Data set [15] has as its target Protein kinase C alpha type (Homo sapiens, UniProt P17252). In words: Inhibition of PKCalpha.
Data set [16] has as its target Mitogen-activated protein kinase 11 (Homo sapiens, UniProt Q15759). Put plainly: Inhibition of human p38beta.

Active and inactive are the calls of the source.

Sequence of Mitogen-activated protein kinase 11 (Q15759 whole entry): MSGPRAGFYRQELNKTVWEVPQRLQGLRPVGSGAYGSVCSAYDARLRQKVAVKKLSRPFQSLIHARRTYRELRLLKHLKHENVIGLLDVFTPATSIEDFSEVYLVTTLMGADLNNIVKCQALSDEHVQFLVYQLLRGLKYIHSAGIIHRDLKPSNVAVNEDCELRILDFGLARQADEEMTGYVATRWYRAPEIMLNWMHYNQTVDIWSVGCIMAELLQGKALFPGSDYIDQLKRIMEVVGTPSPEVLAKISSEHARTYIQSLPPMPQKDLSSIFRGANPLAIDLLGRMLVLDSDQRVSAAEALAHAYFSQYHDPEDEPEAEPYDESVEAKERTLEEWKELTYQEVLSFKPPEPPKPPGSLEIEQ
Sequence of MAP kinase-activated protein kinase 2 (P49137 whole entry): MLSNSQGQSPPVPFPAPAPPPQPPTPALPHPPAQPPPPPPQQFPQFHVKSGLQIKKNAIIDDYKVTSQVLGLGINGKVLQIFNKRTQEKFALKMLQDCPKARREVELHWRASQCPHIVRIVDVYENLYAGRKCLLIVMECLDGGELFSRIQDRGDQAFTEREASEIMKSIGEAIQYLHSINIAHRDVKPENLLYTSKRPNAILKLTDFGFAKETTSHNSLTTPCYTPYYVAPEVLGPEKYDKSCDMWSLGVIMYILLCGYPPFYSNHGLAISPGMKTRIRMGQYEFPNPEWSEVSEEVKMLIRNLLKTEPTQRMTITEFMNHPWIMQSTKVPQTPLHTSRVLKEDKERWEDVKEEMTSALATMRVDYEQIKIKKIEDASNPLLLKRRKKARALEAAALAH

In the case of `CONC(=O)c1ccc(C)c(Nc2nc(N(C)CC(C)(C)C)nc(N3CCCN(C)CC3)n2)c1`, the half-maximal inhibitory concentration (IC50) with PBMC was 4.6 nM; in [1] it was 44 nM; with THP-1 it was 85 nM; in data set [8], greater than 10000 nM; in data set [10] it was greater than 10000 nM; in [11], greater than 10000 nM. Besides, the IC50 was greater than 10000 nM in [13], greater than 10000 nM in [15] and 22 nM in data set [16]. In addition, in data set [2], the bioavailability is 8%. Moreover, the clearance in data set [3] was 107 mL/min/kg. Moreover, the Stability is reported as 0.8 nmol/mg/min in data set [4] and 0.2 nmol/mg/min in the data set with Liver microsomes. It took a dose of 3 mg/kg to reach the 50% effect level in the data set with Mus musculus [5] (ED50). Also, the half-life in data set [6] was 42 min. Also, in [7], the Activity was 70%. Further, the outcome in the data set with Mus musculus [9], in the data set on Mus musculus [12] and in the data set with Mus musculus [14] was Active.

The values are drawn from ChEMBL document CHEMBL1149254, “The discovery of orally active triaminotriazine aniline amides as inhibitors of p38 MAP kinase” (J Med Chem, 2004).
